Compound activity from PubChem BioAssay.
Compounds with a hit are over-represented: about 3.1% of the library has one in this group of screens.
SENP7 block: inhibitors of human SENP7 protease; Q9BQF6; recombinant SENP7, Z-RLRGG-aminoluciferin luminescence, 40 min; inhibition, % at 5 µM; hit rate 1.5% among 330,000; AID 434973;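 active means inhibition above about 50% at the single test dose, limit read from the data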;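 further: plate controls were DMSO with enzyme for no effect and no enzyme buffer wells for full effect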
Apaf-1 inh: blocks human Apaf-1 apoptosome activity. O14727. reconstituted apoptosome caspase-3 activity, DEVD-Rh110 fluorescence. inhibition, % at 20 µM. hit rate 0.71% among 330,000. AID 489030; active means inhibition of at least 40% at 20 µM;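 further: plate controls were DMSO wells for no effect and DEVD-CHO caspase inhibitor wells for full effect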
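detection = Rh110 fluorescence intensity | test system = biochemical Apaf-1 apoptosome reconstitution | also added = cytochrome c and DEVD-Rh110 substrate | schedule = 30 min plus 50 min, RT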
UBC13 polyUb: blocks human UBC13 polyubiquitin chain formation; P61088; TR-FRET; inhibition, % at 20 µM; hit rate 0.47% among 330,000; in the data active means inhibition above about 45%, passing the limit was not always enough
Target sequence (P61088 whole entry, looked up): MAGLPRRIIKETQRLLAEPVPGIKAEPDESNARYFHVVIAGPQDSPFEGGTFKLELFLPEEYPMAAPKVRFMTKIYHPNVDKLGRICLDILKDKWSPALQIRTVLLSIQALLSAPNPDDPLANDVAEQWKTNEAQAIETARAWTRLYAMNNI
SENP8 block-1: blocks human SENP8 cleavage of Nedd8 substrate. recombinant SENP8, Nedd8 substrate fluorescence. inhibition, % at 20 µM. hit rate 0.64% among 360,000. AID 602440; in the data active means inhibition mostly above about 40%, no sharp cut-off; inactive means mostly below about 27%
SENP6 inh: SENP6 protease inhibition | inhibition, % at 10 µM | hit rate 1.8% among 330,000 | Recombinant SENP6 catalytic domain, aminoluciferin luminescence | AID 2599 | Q9GZR1;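 active means inhibition above about 50% at the single tested dose, limit read from the data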;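 further: plate controls were DMSO wells with enzyme for no effect and DMSO wells lacking enzyme for full effect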
Target sequence (Q9GZR1 628-1112 limits assumed): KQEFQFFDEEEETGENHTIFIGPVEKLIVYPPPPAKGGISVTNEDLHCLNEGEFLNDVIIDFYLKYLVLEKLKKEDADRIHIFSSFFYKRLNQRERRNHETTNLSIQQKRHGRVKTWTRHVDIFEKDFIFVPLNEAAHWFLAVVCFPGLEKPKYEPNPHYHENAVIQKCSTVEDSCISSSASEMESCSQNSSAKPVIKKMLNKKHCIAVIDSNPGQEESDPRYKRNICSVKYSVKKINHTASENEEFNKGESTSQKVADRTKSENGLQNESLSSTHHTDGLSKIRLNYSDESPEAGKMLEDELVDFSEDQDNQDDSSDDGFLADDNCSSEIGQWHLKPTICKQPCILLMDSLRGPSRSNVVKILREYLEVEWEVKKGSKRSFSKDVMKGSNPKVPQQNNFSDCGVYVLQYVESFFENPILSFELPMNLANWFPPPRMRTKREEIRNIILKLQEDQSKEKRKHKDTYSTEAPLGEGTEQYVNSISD
SENP8 block-2: blocks the human protease SENP8; Q96LD8; purified SENP8, Z-RLRGG-aminoluciferin cleavage, luminescence; inhibition, % at 10 µM; hit rate 1.2% among 330,000; AID 2540; in the data active means inhibition above about 50%
SENP8 confirm: human SENP8 inhibition, confirmed. shares compounds with SENP7 block. Recombinant SENP8, Z-RLRGG-aminoluciferin luminescence, 60 min. inhibition, % at 12.5 µM. hit rate 40% among 6,200. AID 488912;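 active means mean inhibition across replicates above about 50%, limit read from the data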
SENP6 conf: human SENP6 inhibition, confirmed; shares compounds with SENP7 block; recombinant SENP6, Z-RLRGG-aminoluciferin luminescence; inhibition, % at 12.5 µM; hit rate 58% among 6,200; AID 488915
SENP7 conf: confirmation of human SENP7 protease inhibitors; inhibition, % at 12.5 µM; recombinant SENP7, Z-RLRGG-aminoluciferin luminescence, 40 min; hit rate 69% among 6,200; shares compounds with SENP7 block
Casp3 SENP sel: inhibits human caspase-3 in SENP selectivity test. shares compounds with SENP7 block. purified caspase-3, Z-DEVD-aminoluciferin luminescence, 60 min. inhibition, % at 12.5 µM. hit rate 60% among 6,200. AID 488918;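 active means mean inhibition above about 50%, limit read from the data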;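 further: plate controls were enzyme with DMSO for no effect and wells without caspase-3 for full effect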
Luc interf: counter-screen for SENP inhibitors: luminescence interference. hit rate 39% among 6,200. inhibition, % at 12.5 µM. Pre-incubated SENP8/Z-RLRGG-aminoluciferin, luciferase luminescence interference. shares compounds with SENP7 block;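 active means mean inhibition above about 50% when retested at one dose, limit read from the data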;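 further: plate controls were DMSO wells with completed reaction for no effect and substrate without enzyme for full effect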
Starred values were filed as active, the others as inactive; i = inactive; . = not tested or not shown.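 How the source made its calls, unless noted: active means mean inhibition above about 50% in the one-dose retest (limit read from the data); inactive means the rest.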

SMILES	SENP7 block	Apaf-1 inh	UBC13 polyUb	SENP8 block-1	SENP6 inh	SENP8 block-2	SENP8 confirm	SENP6 conf	SENP7 conf	Casp3 SENP sel	Luc interf
Oc1c(N=NC(=S)Nc2ccccc2F)c2ccccc2n1Cc1ccc(F)cc1	5.1	2.9	-42.4	23.6	-15.5	0.7	.	.	.	.	.
CC(=O)N[C@@H]1C=C[C@@H](CC(=O)NCc2ccc(Cl)cc2)O[C@@H]1CO	.	.	.	23.7	.	.	.	.	.	.	.
O=C1C(NS(=O)(=O)c2ccccc2)=C(N2CCN(c3ccc(F)cc3)CC2)C(=O)c2ccccc21	8.1	17.6	-55.9	35.6	10.5	-0.7	.	.	.	.	.
Cn1c(NCCN2CCCC2)nc2cc(-c3ccccc3)sc2c1=O	.	.	.	-144.0	.	.	.	.	.	.	.
O=C(O/N=C1\CCCc2ccccc21)c1cccc(Cl)c1	82.0*	14.5	3.7	5.0	82.9*	46.4	65.9*	63.6*	90.0*	64.6*	42.6
COC(=O)CSc1nnc(C2COc3ccccc3O2)n1-c1ccccc1 (stereo not drawn)	75.6*	-9.5	-2.7	10.2	-3.6	-0.8	-8.5	-1.4	-5.2	-3.1	-5.1
CCOC(=O)Cn1c2ccc(C)cc2c2nc(C)sc21	2.4	3.0	-12.3	11.1	50.8*	6.2	7.6	8.5	-5.6	-7.8	-10.0
Cc1ccc(NC(=O)c2ccccn2)c(Br)c1	73.1*	4.9	4.3	9.5	82.3*	72.3*	66.0*	82.8*	79.3*	64.2*	34.4
COc1ccc2c(c1)C(=O)O[C@@H](c1ccccc1)C[C@@H](O)C(=O)CC2	.	.	.	1.3	.	.	.	.	.	.	.
Cc1ccc(S(=O)(=O)/N=C(/NNC(=O)c2cccc(Cl)c2)c2ccccc2)cc1	68.2*	10.1	-4.5	10.0	78.2*	49.1	13.6	24.9	62.7*	42.7	45.3
CN(C)c1ccc(/C=C/C(=O)c2ccc(O)cc2)cc1	.	.	.	-434.2	.	.	.	.	.	.	.
O=c1cc(-c2ccccc2)[nH]n1-c1ccc([N+](=O)[O-])cc1	25.3	12.7	-29.2	39.7	83.8*	79.2*	85.9*	92.9*	99.7*	90.0*	70.7*
CCCCn1nnnc1C(c1ccccc1)N1CCCN(Cc2ccc(F)cc2)CC1 (stereo not drawn)	.	.	.	18.2	.	.	.	.	.	.	.
COc1cccc(N=Nc2c(C)[nH]n(-c3ccccc3)c2=O)c1	1.5	9.2	-34.0	29.0	1.0	7.1	.	.	.	.	.
CCOC(=O)c1sc(NC(=O)c2ccc(C)s2)cc1C	73.0*	3.3	12.6	-323.0	43.4	20.0	16.6	37.4	71.1*	47.3	18.5
Fc1ccc(NC(=S)Nc2cccc3ccccc23)cc1	21.9	84.7*	-36.8	-495.9	65.3*	44.1	-6.1	-5.8	-8.5	-5.2	-4.0
NC(=O)Nc1ccc(C(=O)OCC(=O)Nc2sccc2C(N)=O)cc1	-1.9	3.7	11.9	-4.7	3.5	-2.6	.	.	.	.	.
COc1cccc(C(=O)Nc2ccc(N3CCN(Cc4ccccc4)CC3)cc2)c1	0.1	-7.4	-1.6	25.9	-0.2	-5.3	.	.	.	.	.
Oc1ccccc1OCc1nc2ccccc2s1	80.9*	-11.5	10.2	9.6	82.2*	69.6*	-4.5	76.1*	93.6*	78.2*	80.0*
Cn1ccsc1=NC(=O)c1ccc(OC(F)(F)F)cc1	60.9*	4.1	3.4	-64.6	63.2*	51.2*	55.8*	58.5*	88.2*	62.0*	66.0*
Brc1ccc(-c2nc(-c3ccncc3)no2)cc1	73.0*	0.6	-2.8	21.8	7.3	12.7	-9.1	-1.5	19.2	23.4	-0.6
Fc1ccc(-c2cnc(-c3cccs3)o2)cc1	21.0	7.7	19.0	-314.0	-19.3	1.4	.	.	.	.	.
CCCOc1ncnc2c1[nH]c1ccccc12	5.4	6.6	14.0	-104.8	-4.0	0.4	.	.	.	.	.
O=C(Nc1ccc(-c2noc(CCc3ccccc3)n2)cc1)c1ccco1	60.2*	13.8	-22.4	-9.5	78.1*	54.5*	67.8*	71.0*	89.8*	52.6*	10.5
CCOC(=O)c1sc(NC(=O)Nc2ccccc2)cc1C	89.2*	8.5	13.0	-79.3	97.8*	81.0*	90.7*	90.7*	97.9*	68.5*	71.6*
SMILES	SENP7 block	Apaf-1 inh	UBC13 polyUb	SENP8 block-1	SENP6 inh	SENP8 block-2	SENP8 confirm	SENP6 conf	SENP7 conf	Casp3 SENP sel	Luc interf
COc1cccc(N/C=C/C(=O)c2ccc(OC)c(OC)c2)c1	75.4*	-0.6	-1.6	-270.6	89.1*	64.3*	-8.9	70.1*	93.4*	70.0*	15.5
CCOc1cccc(-c2nc3cc(C)ccc3o2)c1	46.4	-4.9	4.5	14.2	79.4*	39.9	24.0	48.8	83.0*	44.6	35.8
N#C/C(=C(/O)c1ccco1)c1nc2ccccc2[nH]1	-0.7	4.0	-1.3	-47.6	30.7	0.5	.	.	.	.	.
OCC1OC(Oc2cccc3ccccc23)C(O)C(O)C1O (stereo not drawn)	4.8	-3.4	-2.6	16.2	-14.0	4.9	.	.	.	.	.
Cc1ccc(Nc2ncnc3c2oc2ccccc23)cc1	33.3	5.1	10.7	-283.4	66.3*	34.8	-7.4	23.0	74.1*	27.7	8.6
CCN(CC)C(=O)CSc1ncnc2c(-c3cccs3)nsc12	35.1	14.4	17.2	i	56.9*	20.6	15.3	7.9	6.6	7.5	-4.0
COc1ccc(-n2sc3ccc(F)cc3c2=O)cc1	79.2*	-4.6	-15.9	20.8	91.0*	91.4*	95.5*	95.2*	101.6*	96.1*	92.2*
CCCCCCCCCCCC1N=C(N)NC(CCCO)=C1C(=O)OC (stereo not drawn)	.	.	.	14.5	.	.	.	.	.	.	.
CCOC(=O)c1c(C)oc2c1c(C=NC1CCS(=O)(=O)C1)c(O)c1ccccc12 (stereo not drawn)	.	.	.	7.1	.	.	.	.	.	.	.
O=C(Nc1cc([N+](=O)[O-])ccc1F)c1cccs1	-1.1	-6.6	14.5	18.0	-11.8	-4.3	.	.	.	.	.
CCCc1cc(C(=O)Nc2ccc(F)c(Cl)c2)no1	92.6*	11.7	6.5	11.5	92.9*	90.4*	91.5*	92.7*	99.6*	89.1*	82.2*
CCn1nccc1C(=O)Nc1cc(Cl)cc(Cl)c1	19.8	14.1	8.7	15.7	29.8	0.9	.	.	.	.	.
CC(=O)Oc1ccc(/C=C2/CCc3ccccc3C2=O)cc1	96.5*	18.6	-5.9	6.5	96.8*	95.3*	96.0*	99.7*	101.7*	94.2*	98.3*
COC(=O)[C@]12CCCCC=C1N(CCc1ccc(OC)c(OC)c1)C(=O)[C@H](CC(=O)NCc1cccs1)C2	.	.	.	18.6	.	.	.	.	.	.	.
